Bioassay records: PubChem, Sanford-Burnham Center for Chemical Genomics
Sampled rows, rich in hits. Any-hit rate of the full collection: about 2.3%.
ATG4B inhibitor: ATG4B protease inhibitors, primary screen, biochemical, fluorescence, uHTS; ATG4B cleavage of LC3-PLA2, NBD-HPC fluorescence, 1 h; inhibition, % at 8.33 µM; 0.51% of 340,000 active; AID 504462, 2011; in the data active means inhibition above about 40%
Target sequence (Q9Y4P1 whole entry, looked up): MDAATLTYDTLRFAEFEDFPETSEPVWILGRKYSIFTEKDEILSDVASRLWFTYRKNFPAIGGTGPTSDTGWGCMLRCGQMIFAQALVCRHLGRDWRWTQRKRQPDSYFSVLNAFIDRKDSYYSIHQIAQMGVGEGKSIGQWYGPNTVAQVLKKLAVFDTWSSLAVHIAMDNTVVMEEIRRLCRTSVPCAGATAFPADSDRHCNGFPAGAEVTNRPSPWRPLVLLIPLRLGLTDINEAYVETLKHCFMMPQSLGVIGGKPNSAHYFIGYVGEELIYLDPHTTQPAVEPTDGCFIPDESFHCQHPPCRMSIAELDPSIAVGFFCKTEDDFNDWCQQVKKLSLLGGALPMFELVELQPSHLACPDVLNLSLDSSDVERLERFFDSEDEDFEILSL
SKN-1 block: suppressors of acrylamide-induced Pgst-4::GFP reporter in worms, primary screen, SKN-1 inhibitor project, whole organism, uHTS, GFP/RFP fluorescence ratio, strain VP596 | C. elegans VP596 Pgst-4::GFP/RFP ratio, 24 h | inhibition, % at 21.8 µM | 0.49% of 360,000 active | AID 624304, 2012;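 active means interference check ratio from 0.5 to 1.5 plus GFP to RFP signal ratio inhibition reaching or exceeding a fixed threshold, cut at about 30% in these data, passing the limit was not always enough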
MPTP block: mitochondrial permeability transition pore inhibitors, primary screen, biochemical, isolated mouse mitochondria, absorbance; Ca2+ swelling absorbance, 30 min; inhibition, % at 10 µM; 1.4% of 360,000 active; AID 602449, 2012;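 active means inhibition of 50% or more, scaled per plate between neutral and stimulator controls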
MT1-MMP act inh: blockers of MT1-MMP proenzyme processing, primary screen, HT1080 RFP-PRO-GFP cells, GFP/RFP fluorescence; GFP/RFP ratio change, % at 20 µM; Matrix metalloproteinase-14 (Homo sapiens), P50281; GFP/RFP ratio fluorescence, overnight; percent of plate control window, DMSO zero; 0.061% of 360,000 active; AID 651647, 2012;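 active means GFP/RFP ratio change of at least 30% with cell ATP level not reduced by more than half and red fluorescence within 50% of control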
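Test system: HT1080 cells expressing an RFP-PRO-GFP fluorescent reporter construct / Compound dosing: single-point 20 µM compound, 1% DMSO / Schedule: cells overnight before dosing, compound overnight, 37 °C, 5% CO2 / Evaluation: GFP/RFP fluorescence ratio / Control set: DMSO and RFP-L50D-GFP cell wells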
MPTP counter: fluorescence retest of MPTP screen hits in isolated mitochondria, single concentration; shares compounds with MPTP block; inhibition, % at 10 µM; AID 624504, 2012; 78% of 5,000 active; membrane potential, Rhodamine 123 fluorescence; in the data active means inhibition above about 22%
MPTP abs DR: mitochondrial permeability transition pore inhibitors, dose response, biochemical, absorbance, uHTS hits; isolated mitochondria swelling; IC50, µM; shares compounds with MPTP block; AID 651561, 2012; 58% of 780 active; in the data active means IC50 below about 20 µM
MPTP cs DR: fluorescent counter-screen in isolated mitochondria, dose response, counter-screen for MPTP inhibitor project, biochemical, fluorescence, uHTS hits; IC50, µM; shares compounds with MPTP block; 49% of 780 active; isolated mitochondria counterscreen, fluorescence read-out; in the data active means IC50 below about 80 µM
Each line names hits and unclear results; the compound was inactive in the other large screens (follow-up assays come after a bar, where shown).

COc1ccc(NC(=O)c2ccccc2F)cc1Cl	none
CN1CCCC(CN2c3ccccc3Sc3ccccc32)C1 (stereo not drawn)	MPTP block 82 | MPTP counter inactive
CC(C)[C@H](NC(=O)c1ccco1)C(=O)N(C)Cc1c(F)cccc1Cl	none
CCOC(=O)c1cc(-c2ccccc2)sc1NC(=O)c1ccc(OC)cc1	none (no result: SKN-1 block, MPTP block, MT1-MMP act inh)
CC(C)n1c(=O)c2ccccc2n1C(=O)c1ccccc1	none (no result: ATG4B inhibitor)
COCCC1CCCCN1C(=O)c1cc(COc2ccc(-n3cncn3)cc2)on1 (stereo not drawn)	MPTP block 92 | MPTP counter 100
O=[N+]([O-])c1ccc2[nH]c(=S)sc2c1	MPTP block 57.4 | MPTP counter 76.9
N#Cc1cccc(C#N)c1Oc1ccc(S(=O)(=O)Nc2ccccc2)cc1	MPTP block 54 | MPTP counter inactive | MPTP abs DR inactive | MPTP cs DR 30
C#CCOCCOCCOCCNc1nc(N2CCN(C(=O)[C@H](CCCCN)n3cc(CN)nn3)CC2)nc(N2CCN(C(=O)[C@H](CCCCN)n3cc([C@@H](N)[C@H](C)CC)nn3)CC2)n1	MPTP block 88 | MPTP counter inactive | MPTP abs DR 6.4 | MPTP cs DR 65
Cc1cc(C(F)(F)F)nn1CC(=O)NNC(=S)Nc1ccc(Cl)cc1	none
Cc1ccc(S(=O)(=O)Nc2ccccc2CNc2ccccn2)cc1	none
COc1ccc(Oc2ccc(/C=C/C(=O)c3ccc(O)cc3)cc2[N+](=O)[O-])cc1	MPTP block 87.6 | MPTP counter 66.0
O=C(c1ccccc1)N1CCN(c2ncnc3sc4c(c23)CCC4)CC1	MPTP block 53 | MPTP counter 45
Cc1c(P(=S)(c2ccccc2)c2ccccc2)[n+]2ccccc2n1CCc1ccccc1	none (no result: ATG4B inhibitor)
COCCCn1c(SCC(=O)Nc2oc(C)c3c(C)n[nH]c(=O)c23)nc2ccccc2c1=O	none
Cc1cccc(C(CC(=O)NCc2ccco2)c2ccccc2)c1O (stereo not drawn)	none
O=C(/C=C/NNC(=O)c1ccccc1)c1ccc(Br)cc1	none
CN1OC[C@@H]2CN(C(=O)CCc3ccccc3)[C@H](c3cccc(-c4ccccc4)c3)C[C@@H]21	none
Cc1nnc(SCc2cccs2)[nH]c1=O	none
CCOc1cc(NC(=O)C2CC2)c(OCC)cc1NC(=O)c1cccc(F)c1	MPTP block 105.7 | MPTP counter inactive | MPTP abs DR inactive | MPTP cs DR inactive
O=C(NC1CCCC1)c1sc(=S)n2c1[nH]c(=O)c1ccccc12	MPTP block 87 | MPTP counter 97
O=C1c2cc(S(=O)(=O)NCCO)ccc2-c2ccc(S(=O)(=O)NCCO)cc21	none
CC1CCC(NC(=O)CN2C(=O)c3cccnc3Oc3ccc(Cl)cc32)CC1 (stereo not drawn)	none
CC(C)S(=O)(=O)C1=NSC2=NC(=O)/C(=C\c3ccc(-c4cccc(C(=O)O)c4)o3)C(=N)N21	none
COc1cc(C2NCC(c3ccc(Cl)cc3Cl)c3c2[nH]c2ccccc32)cc(OC)c1OC (stereo not drawn)	MPTP block 88 | MPTP counter inactive | MPTP abs DR inactive | MPTP cs DR inactive
O=C(Nc1ccc(Oc2ccc(Cl)cc2)c(Cl)c1)c1cc(I)cc(I)c1O	MPTP block 106 | MPTP counter 74
O=S(=O)(Nc1cc(Cl)ccc1-n1cncn1)c1cc(Br)ccc1Br	MPTP block 66 | MPTP counter 93
Cc1ccc(OCC(O)Cn2c(=N)n(CCN3CCOCC3)c3ccccc32)cc1 (stereo not drawn)	MPTP block 52 | MPTP counter inactive | MPTP abs DR inactive | MPTP cs DR inactive
CCOc1cccc(CNc2ccc(O)cc2)c1OCc1ccc(Cl)cc1Cl	none
Cc1ccc(-n2nnc(-c3nccs3)n2)cc1	none
COC(=O)c1nc(NC(=O)c2ccc(Br)cc2)n[nH]1	MPTP block 77 | MPTP counter inactive | MPTP abs DR inactive | MPTP cs DR inactive
CC(O)CNCCCOc1cccc(Oc2ccccc2)c1 (stereo not drawn)	MPTP block 60 | MPTP counter inactive | MPTP abs DR 13 | MPTP cs DR inactive
CCOC(=O)c1ccc(NC(=O)CCNS(=O)(=O)c2cc(Br)cnc2N)cc1	none
CCN(CC)CCCCN1c2ccccc2Sc2ccccc21	none
Cn1nc([N+](=O)[O-])c2c(-c3nc4ccccc4s3)c(N)n(C3CCCCC3)c2c1=O	MPTP block 72 | MPTP counter inactive | MPTP abs DR inactive | MPTP cs DR 43
CN(C)CCNC(=O)C1Cc2c(-c3ccccc3Oc3ccccc3)ccnc2O1 (stereo not drawn)	none (no result: ATG4B inhibitor)
CCOC(=O)C1=C[C@@H](c2ccccc2)N(S(=O)(=O)c2ccc(C)cc2)[C@H]1c1ccc(F)cc1	none (no result: ATG4B inhibitor)
CCOC(=O)c1ccc(N2CCN(c3ccccc3F)CC2)c(NC(=O)Nc2ccccc2)c1	MPTP block 96 | MPTP counter 87
CC(Cl)=CCn1c(NCCc2ccccc2)nc2c1c(=O)n(C)c(=O)n2C	MPTP block 71.0 (no result: ATG4B inhibitor) | MPTP counter 76.0
O=[N+]([O-])c1ccc(N/N=C/c2cccc(O)c2)cc1	none
COc1cccc(-c2csc(N3CCN(C(=S)Nc4ccccc4)CC3)n2)c1	none
Cc1cc(C)cc(N(C(=O)CNC(=O)c2ccco2)C(C(=O)NC2CCCCC2)c2cccnc2)c1 (stereo not drawn)	none
CCC(NC(=O)Nc1nnc(C(F)(F)F)s1)(C(F)(F)F)C(F)(F)F	MPTP block 101 | MPTP counter 112
Cc1ccc(S(=O)(=O)Nc2ccnc(-c3cccnc3)n2)cc1	none
N#C/C(=N\Nc1cccc(C(F)(F)F)c1)C(=O)c1ccsc1	MPTP block 84 | MPTP counter 57
CCOc1ccc(S(=O)(=O)N2CCC(C(=O)NCc3ccco3)CC2)cc1C	none
